Holding throughout (format): functional, cell-based, Mus musculus
One test deals with L1210. As to the kind of experiment: Antitumor activity against L1210 cell line determined by reduction of the [3H]thymidine incorporation after a 24-h incubation period. Summed up: (§1)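 Mouse ascites tumor cells harvested 7 days after i.p. transplantation, washed, preincubated 4 h at 2.10^5 cells/mL in RPMI 1640 with 10% FCS and 1 mM glutamine under 5% CO2. Cells then exposed to compounds (ethanol stocks diluted in medium) for 24 h at 37°C. [3H]TdR (0.5 μCi) was added […] and cells were harvested 8 h later. Values are means of two experiments, each in 4-fold.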
(In general: Incorporation of labelled thymidine or its analogues reports DNA synthesis.)

In another test the test system is MOPC 315. As to the kind of experiment: Antitumor activity against MOPC315 cell line determined by reduction of the [3H]thymidine incorporation after a 24-h incubation period. Summed up: as §1
In the next test the test system is P815. Kind of test: Antitumor activity against P815 cell line determined by reduction of the [3H]thymidine incorporation after a 24-h incubation period. An outline of the steps:
as §1

Take “5-(2,2-Dimethyl-[1,3]dioxolan-4-yl)-2,2-dimethyl-6-[(triphenylstannanyl)-methyl]-tetrahydro-furo[2,3-d][1,3]dioxol-6-ol”: the IC50 in the test on L1210, in the test on MOPC 315 and with P815 was > 5000 nM each time.
“5-(2,2-Dimethyl-[1,3]dioxolan-4-yl)-2,2-dimethyl-6-triphenylstannanyl-tetrahydro-furo[2,3-d][1,3]dioxol-6-ol”: the IC50 – broadly, the concentration that gives 50% inhibition – in the test on L1210 turned out to be 760 nM; in the test on MOPC 315, 670 nM; with P815, 540 nM.
In the case of TRIPHENYLTIN CHLORIDE, the IC50 is 180 nM with L1210, 200 nM in the test with MOPC 315 and 130 nM in the test on P815.
